Screening results from PubChem BioAssay.
HSF1 inhib: HSF1 inhibition | 300,000 tested, 0.77% active | activity change, negative = inhibition, % at 7.5 µM (by protocol) | NIH3T3-HGL HSE-luciferase, MG132-induced, luminescence 8 h; active compounds read low;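 active means more than half of replicate wells show activity change below -50%, luminescence cut by over half; inconclusive means some wells, but at most half, below -50%; inactive means no replicate well below -50%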;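 further: luciferase reports HSF-1 transcriptional activity via heat shock element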
HSF-1 act: increases HSF-1 driven luciferase reporter signal; activation, % at 9 µM; NIH3T3-HGL HSF-1 luciferase reporter, MG132, 8 h; 100% = twice DMSO control signal; AID 504408; 300,000 tested, 1.7% active;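 active means mean replicate activation of at least 50% with a set share of replicates each reaching 50%; inconclusive means only one of those two conditions met; inactive means mean below 50% and too few replicates reaching it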
Calb FLC: affects C. albicans growth with fluconazole. C. albicans CaCi-2 + fluconazole, Alamar Blue growth, 48 h. growth inhibition, % (no concentration beside the values). 300,000 tested, 0.57% active;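 active means growth inhibition above about 58% in most replicates, limit read from the data, passing the limit was not always enough; inconclusive means exactly half the replicates above a set limit; inactive means most replicates below a set limit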;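 further: all wells also contain fluconazole at 8 µg/ml as a sub-toxic cotreatment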
T cruzi repl: T. cruzi replication inhibition. T. cruzi beta-gal in NIH3T3, luminescence, 90 h. AID 1885. 300,000 tested, 1.4% active. inhibition, % (no concentration beside the values);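 active means mean inhibition across valid replicates above about 55%, limit read from the data; inconclusive means mean below that limit but half or more replicates reach it; inactive means mean below it, under half of replicates reach it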;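 further: signal also drops with host cell toxicity which is not excluded here; higher percent means less beta-gal luminescence so fewer parasites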
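compound dosing = single 50 nL compound addition per well in DMSO | material = NIH/3T3 host cells with β-galactosidase reporter T. cruzi | input = 5,000 host fibroblasts per well | timing = ≥90 h infection period, 3 h prior cell attachment | read-out basis = percent inhibition of parasite-derived β-gal signal | detection = GalScreen β-gal luminescence, detergent lysis, 60 min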
HIF activator: HIF pathway transcriptional activation; AID 1910; 300,000 tested, 0.32% active; U2OS HRE-luciferase reporter, luminescence; normalized: DMSO 0%, desferrioxamine 100%; activation, % at 7.5 µM (by protocol);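 active means mean activation of at least 10% of the iron chelator positive control signal, with at least half of replicates also reaching 10%; inconclusive means mean and replicate majority disagree about reaching 10%; inactive means mean and most replicates under 10%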
Large screens that a line does not name were inactive. Compounds with a hit are over-represented: about 4.4% of the library has one in this group of screens.

O=C(Cc1cccs1)N/N=C\c1ccc([N+](=O)[O-])s1	T cruzi repl 84
O=C(Nc1cccc(S(=O)(=O)Nc2ccc(Cl)cc2)c1)c1cc2c(s1)CCCC2	T cruzi repl 65
COCC1CCCCN1C(=O)c1cccc(OC2CCN(S(C)(=O)=O)CC2)c1 (stereo not drawn)	none
O=C(NCc1ccccc1)c1c(Cl)nc(Cl)c(Cl)c1Cl	HSF-1 act 65
COc1ccc(NC(=O)COc2ccc(N(C)S(=O)(=O)c3ccc(C)cc3)cc2)cc1	none
CCOC(=O)C1=C(N)OC2=C(C(=O)CC(C)(C)C2)C1c1ccccc1OCC#N (stereo not drawn)	HSF1 inhib -57
O=C(Cn1c(NCCO)nc2ccccc21)N1CCN(Cc2ccccc2)CC1	none
FC(F)(F)c1ccccc1NC1=NCCC1	none
CN(C)S(=O)(=O)N1CCN(CC(=O)Nc2ccc(Br)cc2)CC1	none
COc1ccc(C(=O)NC2CCN(C(=O)NCc3ccccc3)CC2)cc1	none
Cc1oc2c(c1C(=O)NCc1cccnc1)C(=O)c1ccccc1C2=O	HSF1 inhib -95
COc1ccc(CCNCC(=O)Nc2ccc(C(=O)N3CCCCC3)cc2)cc1	none
O=C(c1ccc2c(Cl)c3c(nc2c1)CCCC3)N1CCN(c2ccc(F)cc2)CC1	HSF-1 act 72
O=C(N/N=C/c1ccccn1)c1cc(-c2ccc(Cl)cc2)nc2ccccc12	HSF-1 act 147, Calb FLC 61
Cc1cc(N2CCOCC2)n2ncc(-c3ccccc3)c2n1	HSF1 inhib -61
Cc1cccc(C(=O)NNC(=O)CCn2nnc3ccccc32)c1	HSF-1 act 89
CCCNC(=O)COc1ccc2c(=O)c(Oc3ccccc3F)coc2c1	HSF1 inhib -70
COc1ccc(C(=O)N/N=C/c2cc(Br)ccc2O)cc1OC	T cruzi repl 55.9, HIF activator 39.5
N=c1c2c(ncn1CCCO)Oc1c(ccc3ccccc13)C2c1ccccc1 (stereo not drawn)	HSF1 inhib -66
NC(=O)c1ccc(Nc2nnc(-c3ccc(O)cc3)c3ccccc23)cc1	Calb FLC 85
CCc1cc2c(NCCC(=O)O)nc(C)nc2s1	HSF1 inhib -60
CC1(C)Cc2c(C#N)c(SCCC#N)nc(N3CCOCC3)c2CO1	HSF1 inhib -61, HIF activator 35
O=C(Nc1ccncc1)Nc1cccc(Cl)c1Cl	Calb FLC inconclusive, T cruzi repl 66
COc1cc(-c2nc(-c3ccccc3)c(-c3cccs3)[nH]2)cc(OC)c1OC	T cruzi repl 62
COc1cccc(-c2nnc3n2N=C(C(C)(C)C)CS3)c1	HSF1 inhib -63
O=C(NNC1=C(C(=O)C(F)(F)F)CCC1)c1ccc(Br)cc1	Calb FLC 92
CCCN1CCCc2cc(CN)ccc21	T cruzi repl 89 (no result: HSF1 inhib, HSF-1 act)
Cn1ccnc1C(=O)c1cccc(Br)c1	none
O=C(N/N=C/c1cc(Br)c(O)c(Br)c1O)c1ccc2c(c1)OCCO2	none
Cc1ccc(CNC(=O)C2CCCN(S(=O)(=O)c3c(C)noc3/C=C/N(C)C)C2)cc1 (stereo not drawn)	none
C=CCNC(=O)c1c(Cl)cnn1-c1ccc(C)cc1	none
CC(NC(=O)CNC(=O)C1CCCCC1)c1ccc(S(N)(=O)=O)cc1 (stereo not drawn)	none
O/N=C/c1cc2ccccc2n1Cc1ccccc1F	none
CCCCNC(=O)C(c1ccc(OCC(=O)OC)c(C(=O)OC)c1)N(CCc1c[nH]c2ccccc12)C(=O)CCCCCN1C(=O)NC(c2ccc(-c3ccccc3)cc2)C(C(=O)OCc2ccccc2)=C1C (stereo not drawn)	HSF1 inhib -80
Cc1ccsc1/C=N/NS(=O)(=O)c1ccc([N+](=O)[O-])cc1	Calb FLC 101.2
COC(=O)c1ccccc1NC(=O)c1cccnc1	none
CC(Sc1ncnc2sccc12)C(=O)Nc1ccc(C(N)=O)cc1 (stereo not drawn)	none
Cc1cc(C(=O)COC(=O)c2ccccc2O)c(C)n1Cc1cccs1	HSF1 inhib -90
O=C(N/N=C/C=C\c1ccccc1)c1cnccn1	none
c1ccc(-n2ncc3c(N4CCCCC4)ncnc32)cc1	none
Cc1ccc(N2C(=O)NC(NC(=O)c3ccc(Cl)cc3)(C(F)(F)F)C2=O)cc1 (stereo not drawn)	none
Cc1ccc2nsnc2c1NC(=O)COc1ccccc1F	Calb FLC 114
O=C(Nc1ccc(Cl)c(C(F)(F)F)c1)[C@@H]1CC=C[C@@H]2CCN(Cc3ccccc3)C(=O)[C@@H]21	none
COc1ccc(OC)c(NC(=O)c2nc(-c3ccccc3)oc2C)c1	none
CCC(=Nc1ccccc1)C1=C(O)CCCC1=O	none
CCN1CCN(c2cc(N3CCN(C(=O)c4ccco4)CC3)c3c4c(onc24)-c2ccccc2C3=O)CC1	none
CCNC(=S)N(Cc1ccco1)Cc1cc2cc(OCC)ccc2[nH]c1=O	HSF-1 act 71
Cc1cc(C)nc(NNC2=CC(=[N+]3CCCC3)CCC2)n1	none
Clc1cccc(Nc2nc(-c3cccnc3)cs2)c1	T cruzi repl 59
COc1ccc(-n2sc3c(c2=S)-c2cc(OC)ccc2NC3(C)C)cc1	none
CC(=O)Nc1ccc(NC(=O)c2nc(S(=O)(=O)Cc3ccccc3)ncc2Cl)cc1	HSF1 inhib -94
c1ccc(COc2cccc(CN3CCN(c4ccccn4)CC3)c2)cc1	HSF1 inhib -55.2
COC(=O)c1ccc(CN2CCCC(CCC(=O)NCc3ccc(C)o3)C2)cc1 (stereo not drawn)	T cruzi repl 69
CCOC(=O)C(Nc1ccc2ccccc2c1)C(=O)OCC	HSF-1 act 59
O=C(CCl)Nc1cc(-c2ccccc2)nn1-c1ccccc1	none
C=C(C)Cn1c(C)cc(C)c(S(=O)(=O)c2cccc(C)c2)c1=O	none
Cc1cc(Br)cc(/C=N/NC(=O)c2ccc3c(c2)OCO3)c1O	HIF activator 13
CCCN1CCN(CCCNC(=O)c2ccc3c(Cl)c4c(nc3c2)CCCC4)CC1	HSF-1 act 160
Cc1ccc2nc(-c3ccsc3)c(NC3CCCC3)n2c1	none
O=C(O)CCC(=O)Nc1ccc(N=Nc2ccccc2)cc1	none
Cc1ccc(C(=O)NCC(=O)NCC(=O)OCc2ccc(F)cc2)cc1	none
S=C(Nc1ccccc1Cl)N(Cc1cccnc1)Cc1ccco1	none
CC1(C)CC(=O)C(N=Nc2ccc(F)cc2)=C(O)C1	none
O=C(Nc1ccc([N+](=O)[O-])cc1)Nc1ccc2c(c1)OCCO2	HSF-1 act 64, Calb FLC inconclusive
CC1C/C(=C/c2ccccn2)C(=O)/C(=C/c2ccccn2)C1 (stereo not drawn)	HSF-1 act 89, T cruzi repl 58
O=C(/C=C/c1ccc(Cl)c([N+](=O)[O-])c1)Nc1cccnc1	none
COc1ccc(NC2=Nc3ccccc3N3C2=Nc2c(c(C)nn2-c2ccc(C)cc2)C3c2cccnc2)cc1 (stereo not drawn)	HSF1 inhib -81, Calb FLC 119
